Values belong to the molecule of their own block, whether it stands above or below them. Activity calls are given as the source filed them. The calls are words filed in the database; no cut-off is given here.
Columns and labels:
[1] = target: T1, Aldo-keto reductase family 1 member C3 (Homo sapiens, UniProt P42330); assay: Inhibition of human 17beta-HSD5 expressed in HEK293 cells using androstenedione as substrate assessed as testosterone synthesis after 4 hrs; type: cell-based
T1 sequence (P42330 whole entry): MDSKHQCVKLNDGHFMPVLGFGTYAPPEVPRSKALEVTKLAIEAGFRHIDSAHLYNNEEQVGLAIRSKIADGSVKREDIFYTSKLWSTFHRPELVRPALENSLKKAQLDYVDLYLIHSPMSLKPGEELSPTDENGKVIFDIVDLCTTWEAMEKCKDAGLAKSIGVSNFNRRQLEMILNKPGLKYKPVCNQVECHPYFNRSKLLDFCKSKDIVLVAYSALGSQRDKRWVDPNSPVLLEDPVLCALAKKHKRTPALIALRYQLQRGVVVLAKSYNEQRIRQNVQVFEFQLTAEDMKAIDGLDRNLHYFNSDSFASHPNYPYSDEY
Outline: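 HEK293 cells stably expressing human 17β-HSD5 were seeded at 2×10^4 cells/well in D-MEM/10% FBS and incubated overnight at 37 °C, 5% CO2. Androstenedione (final 300 nmol/mL) was added with compound. After 4 h, supernatant testosterone was measured by DELFIA immunoassay.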

[2] = Plasma concentration in ICR mouse at 30 mg/kg, po after 4 hrs by HPLC analysis; type: ADME, organism-based; set-up: dose 30 mg/kg, route oral
Outline: (§1)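 ICR mice were dosed orally, and blood was collected 1 or 4 h later. Compound was extracted from plasma with acetonitrile and quantified by HPLC.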

[3] = Plasma concentration in ICR mouse at 30 mg/kg, po after 1 hr by HPLC analysis; type: ADME, organism-based; set-up: dose 30 mg/kg, route oral; outline: as §1
[4] = Permeability of the compound after 2 hrs at pH 6.5 by PAMPA; type: ADME; conditions: read-out: permeability
Outline: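 PAMPA used a donor at pH 6.5 (universal buffer, 10% DMSO, typical final sample 50 μM, filtered) and an acceptor at pH 7.4, separated by a filter coated with 20% lecithin in dodecane. Plates were incubated at 25 °C for 2 h under saturated humidity. Both compartments were quantified by UV spectrum (270-400 nm) against standards, with a mass balance correction; Pe was then calculated.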

[5] = Solubility of the compound at pH 6.8; type: physicochemical; conditions: buffer
Outline: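 A 10 mM DMSO solution (13 μL) was added to 1 mL of Japanese Pharmacopoeia second disintegration fluid (pH 6.8) and shaken at 25 °C for 20 h. Solubility was calculated from the LC peak-area ratio of sample to standard.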

Cytochrome P450 2C19 = Cytochrome P450 2C19 (Homo sapiens, UniProt P33261); assay: Inhibition of CYP2C19 (unknown origin); type: ADME
Chain of Cytochrome P450 2C19 (P33261 whole entry): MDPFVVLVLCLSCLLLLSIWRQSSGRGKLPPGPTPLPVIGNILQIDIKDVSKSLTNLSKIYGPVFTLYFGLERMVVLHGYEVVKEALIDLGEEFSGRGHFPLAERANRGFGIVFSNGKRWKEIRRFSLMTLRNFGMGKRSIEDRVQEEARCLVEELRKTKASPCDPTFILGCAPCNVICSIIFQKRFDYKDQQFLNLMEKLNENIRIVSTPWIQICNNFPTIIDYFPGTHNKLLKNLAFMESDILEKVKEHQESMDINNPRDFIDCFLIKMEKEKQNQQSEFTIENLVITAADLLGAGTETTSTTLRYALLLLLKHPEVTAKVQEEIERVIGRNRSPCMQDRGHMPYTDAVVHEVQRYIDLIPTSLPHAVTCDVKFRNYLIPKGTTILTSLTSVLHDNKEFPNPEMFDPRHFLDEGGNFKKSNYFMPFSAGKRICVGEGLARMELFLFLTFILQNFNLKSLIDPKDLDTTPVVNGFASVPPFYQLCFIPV

[6] = AUC (0 to 24 hrs) in Sprague-Dawley rat at 1 mg/kg, po; type: ADME, organism-based; set-up: time < 24 hr, dose 1 mg/kg, route oral; conditions: plasma
Outline: (§2)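 Male Sprague-Dawley rats aged 8 weeks received a single 1 mg/kg dose. The iv vehicle was saline with 15% DMF and 20% PEG 400; the oral vehicle was water with 10% DMF and 10% propylene glycol. Blood was sampled at multiple times up to 24 h and spun at 16,000 g for 2 min at 4 °C. Plasma drug was measured by HPLC-MS/MS.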

[7] = target: T2, Aldo-keto reductase family 1 member C2 (Homo sapiens, UniProt P52895); assay: Inhibition of human AKR1C2-mediated 9,10-phenanthrenequinone reduction after 10 to 20 mins by spectrophotometry in presence of NADPH
T2 sequence (P52895 whole entry): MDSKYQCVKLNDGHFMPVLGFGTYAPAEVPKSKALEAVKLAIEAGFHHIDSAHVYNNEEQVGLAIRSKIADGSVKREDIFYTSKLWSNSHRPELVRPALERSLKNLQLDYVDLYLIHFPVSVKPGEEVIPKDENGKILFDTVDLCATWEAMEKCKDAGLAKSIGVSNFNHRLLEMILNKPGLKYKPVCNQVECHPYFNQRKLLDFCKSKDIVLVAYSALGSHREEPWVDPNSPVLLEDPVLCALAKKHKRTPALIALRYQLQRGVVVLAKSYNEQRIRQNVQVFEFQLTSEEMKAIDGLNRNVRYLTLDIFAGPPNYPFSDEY
Outline: (§3)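 Purified human AKR1C enzyme (final 10 μg/mL) was mixed with 9,10-phenanthrenequinone (4 μmol/L), NADPH (200 μmol/L) and compound in 100 mM potassium phosphate pH 6.0, at room temperature for 10-20 min. NADPH absorbance was read at 340 nm and normalized to no-enzyme (0%) and no-compound (100%) controls. IC50 was obtained by Sigmoid-Emax nonlinear regression.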

Cytochrome P450 1A2 = target: T3, Cytochrome P450 1A2 (Homo sapiens, UniProt P05177); assay: Inhibition of CYP1A2 (unknown origin); type: ADME
T3 sequence (P05177 whole entry): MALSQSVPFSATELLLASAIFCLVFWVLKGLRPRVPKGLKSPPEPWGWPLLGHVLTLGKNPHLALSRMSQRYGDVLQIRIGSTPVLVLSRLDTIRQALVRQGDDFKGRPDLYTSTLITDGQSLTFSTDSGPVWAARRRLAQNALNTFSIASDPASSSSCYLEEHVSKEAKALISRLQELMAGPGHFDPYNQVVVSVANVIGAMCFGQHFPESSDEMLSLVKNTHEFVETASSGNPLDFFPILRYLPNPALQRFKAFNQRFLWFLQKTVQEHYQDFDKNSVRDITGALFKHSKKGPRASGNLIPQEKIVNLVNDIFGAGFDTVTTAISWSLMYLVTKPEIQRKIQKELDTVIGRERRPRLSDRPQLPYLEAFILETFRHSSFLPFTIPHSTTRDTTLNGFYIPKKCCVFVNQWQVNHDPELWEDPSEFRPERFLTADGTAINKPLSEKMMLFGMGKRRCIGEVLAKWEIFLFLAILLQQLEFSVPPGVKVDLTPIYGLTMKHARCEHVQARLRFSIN

Cytochrome P450 2C9 = Cytochrome P450 2C9 (Homo sapiens, UniProt P11712); assay: Inhibition of CYP2C9 (unknown origin); type: ADME
Chain of Cytochrome P450 2C9 (P11712 whole entry): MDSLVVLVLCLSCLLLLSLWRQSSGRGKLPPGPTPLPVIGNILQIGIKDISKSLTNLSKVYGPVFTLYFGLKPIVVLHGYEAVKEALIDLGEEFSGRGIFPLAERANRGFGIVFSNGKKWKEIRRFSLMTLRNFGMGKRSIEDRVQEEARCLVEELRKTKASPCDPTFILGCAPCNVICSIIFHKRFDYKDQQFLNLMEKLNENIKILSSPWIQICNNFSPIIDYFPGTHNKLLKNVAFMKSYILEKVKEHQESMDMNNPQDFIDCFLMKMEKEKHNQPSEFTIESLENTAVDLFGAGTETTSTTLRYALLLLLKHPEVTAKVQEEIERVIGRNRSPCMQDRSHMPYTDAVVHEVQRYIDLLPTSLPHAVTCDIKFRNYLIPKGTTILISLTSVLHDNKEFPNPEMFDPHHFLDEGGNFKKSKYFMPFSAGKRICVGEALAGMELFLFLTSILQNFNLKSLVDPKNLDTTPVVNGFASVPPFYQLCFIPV

Mus musculus [8] = assay: Inhibition of androstenedione-induced testosterone production in tumor of human CWR22R cells xenografted in BALB/c athymic nude mouse at 10 mg/kg, po treated 1 hr prior to androstenedione-challenge measured after 2 hrs; type: functional, organism-based; set-up: dose 10 mg/kg
Outline: (§4)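 Male BALB/c athymic nude mice aged 4-6 weeks were castrated, then given subcutaneous CWR22R tumor cells (protease-digested fragments in RPMI 1640/20% FBS mixed 1:1 with Matrigel) into each flank. About 3 weeks later, size-matched mice were randomized (n = 4/group) and dosed orally. Androstenedione (1 ng/100 mm3 tumor) was injected intratumorally 1 h post-dose. Tumors were removed at 2 h, homogenized in 200 mmol/L phosphate pH 7.4, and extracted with tert-butyl methyl ether; testosterone was read by DELFIA.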

[9] = Total clearance in Sprague-Dawley rat at 1 mg/kg, iv; type: ADME, organism-based; set-up: dose 1 mg/kg, route intravenous; conditions: in vivo; outline: as §2
[10] = AUC (0 to 24 hrs) in Sprague-Dawley rat at 1 mg/kg, iv; type: ADME, organism-based; set-up: time < 24 hr, dose 1 mg/kg, route intravenous; conditions: plasma; outline: as §2
Mus musculus [11] = assay: Inhibition of androstenedione-induced testosterone production in tumor of human CWR22R cells xenografted in po dosed BALB/c athymic nude mouse treated 1 hr prior to androstenedione-challenge measured after 2 hrs; type: functional, organism-based; outline: as §4
Cytochrome P450 2D6 = Cytochrome P450 2D6 (Homo sapiens, UniProt P10635); assay: Inhibition of CYP2D6 (unknown origin); type: ADME
Chain of Cytochrome P450 2D6 (P10635 whole entry): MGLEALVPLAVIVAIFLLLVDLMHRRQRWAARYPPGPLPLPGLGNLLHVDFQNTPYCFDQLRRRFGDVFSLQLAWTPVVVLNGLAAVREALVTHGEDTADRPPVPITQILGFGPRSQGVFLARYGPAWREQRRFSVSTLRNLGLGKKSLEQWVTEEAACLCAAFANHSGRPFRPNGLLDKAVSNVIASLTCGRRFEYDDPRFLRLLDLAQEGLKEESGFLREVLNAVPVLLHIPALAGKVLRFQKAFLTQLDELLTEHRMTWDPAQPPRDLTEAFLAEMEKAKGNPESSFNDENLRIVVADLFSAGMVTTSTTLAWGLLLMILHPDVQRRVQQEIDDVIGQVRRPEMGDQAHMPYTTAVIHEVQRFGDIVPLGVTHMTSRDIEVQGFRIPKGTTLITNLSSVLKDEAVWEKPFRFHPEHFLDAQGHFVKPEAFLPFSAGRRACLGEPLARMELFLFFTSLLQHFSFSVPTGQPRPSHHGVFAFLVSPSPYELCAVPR

[12] = Half life in Sprague-Dawley rat at 1 mg/kg, iv; type: ADME, organism-based; set-up: dose 1 mg/kg, route intravenous; conditions: in vivo; outline: as §2
[13] = Cmax in Sprague-Dawley rat at 1 mg/kg, po; type: ADME, organism-based; set-up: dose 1 mg/kg, route oral; conditions: in vivo; outline: as §2
[14] = Oral bioavailability in Sprague-Dawley rat at 1 mg/kg; type: ADME, organism-based; conditions: in vivo; outline: as §2
[15] = target: Voltage-gated inwardly rectifying potassium channel KCNH2 (Homo sapiens, UniProt Q12809); assay: Inhibition of human ERG channel by Rb efflux assay
Chain of Voltage-gated inwardly rectifying potassium channel KCNH2 (Q12809 whole entry): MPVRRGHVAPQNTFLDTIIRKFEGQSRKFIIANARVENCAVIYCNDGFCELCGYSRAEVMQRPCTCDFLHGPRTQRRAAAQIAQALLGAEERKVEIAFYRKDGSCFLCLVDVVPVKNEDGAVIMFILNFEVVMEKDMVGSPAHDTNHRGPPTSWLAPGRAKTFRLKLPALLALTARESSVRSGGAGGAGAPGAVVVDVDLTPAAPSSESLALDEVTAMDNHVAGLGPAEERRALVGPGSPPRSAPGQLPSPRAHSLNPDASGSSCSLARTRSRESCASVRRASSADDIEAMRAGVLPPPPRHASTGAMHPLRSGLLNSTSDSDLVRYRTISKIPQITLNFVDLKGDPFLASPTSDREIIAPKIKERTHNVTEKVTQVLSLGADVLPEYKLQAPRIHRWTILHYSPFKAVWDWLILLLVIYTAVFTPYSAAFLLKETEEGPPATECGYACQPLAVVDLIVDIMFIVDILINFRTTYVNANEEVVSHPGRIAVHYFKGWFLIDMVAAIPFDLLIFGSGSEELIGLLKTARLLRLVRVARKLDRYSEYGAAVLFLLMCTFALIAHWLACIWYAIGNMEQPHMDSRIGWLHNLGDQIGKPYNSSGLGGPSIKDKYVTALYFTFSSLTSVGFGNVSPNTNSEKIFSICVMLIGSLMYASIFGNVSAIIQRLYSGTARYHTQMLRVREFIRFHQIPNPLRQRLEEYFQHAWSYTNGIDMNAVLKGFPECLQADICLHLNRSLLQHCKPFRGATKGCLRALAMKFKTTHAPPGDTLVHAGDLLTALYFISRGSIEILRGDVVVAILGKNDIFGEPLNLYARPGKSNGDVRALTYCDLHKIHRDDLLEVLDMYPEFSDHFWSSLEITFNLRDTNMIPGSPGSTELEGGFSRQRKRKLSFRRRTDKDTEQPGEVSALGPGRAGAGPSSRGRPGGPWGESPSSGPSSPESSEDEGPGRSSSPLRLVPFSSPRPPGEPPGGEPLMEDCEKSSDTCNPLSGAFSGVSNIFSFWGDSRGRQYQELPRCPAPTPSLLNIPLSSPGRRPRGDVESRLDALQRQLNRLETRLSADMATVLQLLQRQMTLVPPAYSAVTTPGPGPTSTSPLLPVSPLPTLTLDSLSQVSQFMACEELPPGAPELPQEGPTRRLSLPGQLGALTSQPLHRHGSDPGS

Cytochrome P450 3A4 = Cytochrome P450 3A4 (Homo sapiens, UniProt P08684); assay: Inhibition of CYP3A4 (unknown origin) using nifedipine as substrate; type: ADME
Chain of Cytochrome P450 3A4 (P08684 whole entry): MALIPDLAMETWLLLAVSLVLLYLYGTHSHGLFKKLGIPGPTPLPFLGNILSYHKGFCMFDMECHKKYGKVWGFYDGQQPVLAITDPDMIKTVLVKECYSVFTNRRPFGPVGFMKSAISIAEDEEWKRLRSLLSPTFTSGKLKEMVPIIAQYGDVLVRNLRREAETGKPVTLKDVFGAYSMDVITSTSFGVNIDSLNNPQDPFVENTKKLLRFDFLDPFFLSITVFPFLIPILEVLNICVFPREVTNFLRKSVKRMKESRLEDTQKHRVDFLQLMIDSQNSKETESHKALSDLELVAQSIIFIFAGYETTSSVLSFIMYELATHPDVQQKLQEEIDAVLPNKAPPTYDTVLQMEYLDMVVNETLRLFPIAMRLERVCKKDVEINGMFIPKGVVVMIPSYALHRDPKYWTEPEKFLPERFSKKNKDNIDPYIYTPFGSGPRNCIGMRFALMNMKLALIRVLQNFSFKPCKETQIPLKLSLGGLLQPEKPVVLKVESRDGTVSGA

[16] = Tmax in Sprague-Dawley rat at 1 mg/kg, po; type: ADME, organism-based; set-up: dose 1 mg/kg, route oral; conditions: in vivo; outline: as §2
[17] = target: T1, Aldo-keto reductase family 1 member C3; assay: Inhibition of human AKR1C3-mediated 9,10-phenanthrenequinone reduction after 10 to 20 mins by spectrophotometry in presence of NADPH; outline: as §3
[18] = Volume of distribution at steady state in Sprague-Dawley rat at 1 mg/kg, iv; type: ADME, organism-based; set-up: dose 1 mg/kg, route intravenous; conditions: in vivo, read-out: Vdss; outline: as §2
[19] = target: T1, Aldo-keto reductase family 1 member C3; assay: Inhibition of human 17beta-HSD5 expressed in human CWR22R cells using androstenedione as substrate assessed as testosterone synthesis after 4 hrs; type: cell-based
Outline: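 CWR22R cells were seeded at 2×10^4 cells/well in RPMI-1640/10% FBS and incubated overnight at 37 °C, 5% CO2. Compound was added with androstenedione (final 300 nmol/mL). After 4 h, supernatant testosterone was quantified by DELFIA.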

SMILES: CC(O)CC1CCN(C(=O)c2cc3ccccc3[nH]2)CC1 (centres undefined)
- IC50 [1]: 12 nM

SMILES: O=C(c1cc2ccccc2[nH]1)N1CCCCC1CCO (centres undefined)
- IC50 [1]: 230 nM

SMILES: CC(C)(O)CC1CCN(C(=O)c2cc3ccccc3[nH]2)CC1
- concentration at 4 h [2]: < 100 nM
- concentration at 1 h [3]: 2610 nM
- IC50 [1]: 2.1 nM
- Papp at 2 h [4]: 26 ×10⁻⁶ cm/s
- solubility [5]: > 100 µM

SMILES: O=C(c1cc2ccccc2[nH]1)N1CC(CCO)C1
- IC50 [1]: 140 nM

SMILES: O=C(c1cc2ccccc2[nH]1)N1CCC(CCO)C1 (centres undefined)
- IC50 [1]: 1100 nM

SMILES: Cc1ccc2[nH]c(C(=O)N3CC=CCC3)cc2c1
- IC50 [1]: 2800 nM

SMILES: CC(=O)CC1CCN(C(=O)c2cc3ccccc3[nH]2)CC1
- IC50 [1]: 13 nM

SMILES: O=C(c1cc2ccccc2[nH]1)N1CCCC(CCO)C1 (centres undefined)
- IC50 [1]: 2100 nM

SMILES: O=C(NCCCCCO)c1cc2ccccc2[nH]1
- IC50 [1]: 1200 nM

Further lines, with some results ahead:

- IC50 [1]: 790 nM
SMILES: Cc1ccc2[nH]c(C(=O)N3CCC(CO)CC3)cc2c1

- IC50 [1]: 160 nM
SMILES: Cc1ccc2[nH]c(C(=O)N3CCC(CCCO)CC3)cc2c1

- IC50 (Cytochrome P450 2C19): > 25000 nM
- AUC(0-t) at 24 h [6]: 255 ng·h/mL
- IC50 [7]: > 20000 nM
- IC50 (Cytochrome P450 1A2): > 25000 nM
- IC50 (Cytochrome P450 2C9): > 25000 nM
- clearance [9]: 42 mL/min/kg
- AUC(0-t) at 24 h [10]: 395 ng·h/mL
- concentration at 4 h [2]: 3100 nM
- IC50 (Cytochrome P450 2D6): > 25000 nM
- half-life [12]: 27.6 min
- Cmax [13]: 180 ng/mL
- bioavailability [14]: 65%
- concentration at 1 h [3]: 10900 nM
- IC50 (Cytochrome P450 3A4): > 100000 nM
- IC50 [1]: 0.34 nM
- Tmax [16]: 30 min
- IC50 [17]: 24 nM
- Papp at 2 h [4]: > 30 ×10⁻⁶ cm/s
- Vd [18]: 1.7 L/kg
- IC50 [19]: 1.9 nM
- solubility [5]: > 100 µM
SMILES: Cc1ccc2[nH]c(C(=O)N3CCC(CC(C)(C)O)CC3)cc2c1
- inhibition (Mus musculus [8]): Active
- inhibition (Mus musculus [11]): Dose-dependent effect
- IC50 [15]: > 100000 nM

- IC50 [1]: 33 nM
SMILES: COCCC1CCN(C(=O)c2cc3ccccc3[nH]2)CC1

- concentration at 4 h [2]: < 100 nM
- concentration at 1 h [3]: < 100 nM
- IC50 [1]: 37 nM
- Papp at 2 h [4]: > 30 ×10⁻⁶ cm/s
- IC50 [19]: 58 nM
- solubility [5]: > 100 µM
SMILES: Cc1ccc2[nH]c(C(=O)N3CCC(CCO)CC3)cc2c1

- IC50 [1]: 4.5 nM
SMILES: O=C(c1cc2ccccc2[nH]1)N1CCC(CCO)CC1

- IC50 [1]: > 10000 nM
SMILES: Cc1ccc2[nH]c(C(=O)N3CCC(CC(=O)O)CC3)cc2c1

- IC50 [1]: 770 nM
SMILES: Cc1ccc2[nH]c(C(=O)N3CCN(CCO)CC3)cc2c1
